Data as given in article PMC4629212 (Acta Pharmaceutica Sinica. B, 2015).

How the values were obtained:
BChE = BChE (Equus caballus, UniProt P81908); test: BChE inhibition, modified Ellman method; assay type: biochemical, equine; conditions: for inhibition at 50 µM: 0.25 h, read-out: Inhibition ratios for BChE
AChE [1] = target: T1, AChE (Electrophorus electricus, UniProt O42275); test: biochemical; set-up: species or system Electric Eel; conditions: for inhibition at 50 µM: 0.25 h, read-out: Inhibition ratios for AChE
T1 sequence (O42275 24-633): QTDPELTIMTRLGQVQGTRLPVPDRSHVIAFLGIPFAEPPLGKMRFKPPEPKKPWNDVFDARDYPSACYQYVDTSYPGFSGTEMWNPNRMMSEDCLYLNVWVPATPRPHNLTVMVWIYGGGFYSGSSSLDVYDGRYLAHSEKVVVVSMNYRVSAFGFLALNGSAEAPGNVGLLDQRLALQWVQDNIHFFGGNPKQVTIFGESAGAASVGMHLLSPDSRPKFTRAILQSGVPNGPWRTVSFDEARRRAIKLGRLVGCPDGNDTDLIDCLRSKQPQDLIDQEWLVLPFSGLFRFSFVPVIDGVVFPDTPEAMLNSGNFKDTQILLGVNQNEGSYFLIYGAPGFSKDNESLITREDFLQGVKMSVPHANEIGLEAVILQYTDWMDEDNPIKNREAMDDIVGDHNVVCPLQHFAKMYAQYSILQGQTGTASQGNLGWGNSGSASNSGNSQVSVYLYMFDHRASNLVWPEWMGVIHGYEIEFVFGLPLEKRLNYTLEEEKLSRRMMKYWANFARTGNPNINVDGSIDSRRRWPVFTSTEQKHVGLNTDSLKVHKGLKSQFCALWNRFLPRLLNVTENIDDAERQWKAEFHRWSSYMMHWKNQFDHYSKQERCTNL

HepG-2 cells = test: MTT assay of HepG-2 cell viability; assay type: cell-based, human; conditions: for Inhibition ratios for HepG-2 cell viability: 10 μmol/L compound, 48 h, mean of three independent experiments; for Effect on HepG-2 cell viability (in words): 10 μmol/L
Summary of the method: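 HepG-2 cells were kept at 37 °C under 5% CO2 and seeded at 5×10^3 cells/well. After 12 h, test compound was added at 10 µmol/L for 48 h. Viability was read by MTT conversion to purple formazan, and the inhibition rate was calculated against untreated cells set as 100%.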

[2] = Metal-chelating study by UV-Vis spectrometry; assay type: physicochemical
Summary of the method: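 Test compound (20 μmol/L final) was incubated in water for 30 min at room temperature, alone or with CuSO4, FeCl3 or ZnCl2 (each 20 μmol/L final). UV-Vis absorption spectra were then recorded from 200 to 500 nm.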

AChE [3] = target: T1, AChE; test: Kinetic characterization of AChE inhibition; assay type: biochemical, Electric Eel; conditions: Lineweaver–Burk plots
Summary of the method: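 Acetylthiocholine hydrolysis by AChE was measured at six substrate concentrations in 0.1 mol/L KH2PO4/K2HPO4 buffer, pH 8.0, with DTNB. Test compound was pre-incubated with the enzyme for 15 min at 37 °C before substrate was added. Absorbance was read at 412 nm, and a parallel no-inhibitor control was run.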

BChE, sequence (P81908 whole entry): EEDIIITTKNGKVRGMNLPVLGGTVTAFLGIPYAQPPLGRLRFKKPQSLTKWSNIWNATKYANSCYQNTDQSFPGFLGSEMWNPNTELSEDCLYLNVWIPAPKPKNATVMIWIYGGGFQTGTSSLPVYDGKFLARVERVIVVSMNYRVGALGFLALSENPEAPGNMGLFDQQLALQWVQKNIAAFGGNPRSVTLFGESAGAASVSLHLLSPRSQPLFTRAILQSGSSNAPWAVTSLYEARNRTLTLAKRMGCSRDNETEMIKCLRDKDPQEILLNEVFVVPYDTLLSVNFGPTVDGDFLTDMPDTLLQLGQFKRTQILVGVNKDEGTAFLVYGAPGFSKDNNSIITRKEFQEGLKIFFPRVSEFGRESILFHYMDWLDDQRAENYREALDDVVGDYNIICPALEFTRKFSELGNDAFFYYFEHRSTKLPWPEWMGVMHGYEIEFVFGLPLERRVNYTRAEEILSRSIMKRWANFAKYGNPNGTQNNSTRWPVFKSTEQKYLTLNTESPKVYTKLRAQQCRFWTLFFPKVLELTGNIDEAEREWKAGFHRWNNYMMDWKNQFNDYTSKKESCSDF

Compound	inhibition at 50 µM (BChE)	inhibition at 50 µM (AChE [1])	Inhibition ratios for HepG-2 cell viability (HepG-2 cells)	IC50 (BChE)	IC50 (AChE [1])	further results
Cl.NCCCNC(=O)COc1cc(O)c2c(=O)c(-c3ccc(O)cc3)coc2c1 [Compound 4c, N-(3-aminopropyl)-2-(5-hydroxy-3-(4-hydroxyphenyl)-4-oxo-4H-chromen-7-yloxy)acetamide hydrochloride]	13.8 ± 1.05%	37 ± 2.07%	14.57%	–	–	–
Cl.NCCCNCCCNC(=O)COc1cc(O)c2c(=O)c(-c3ccc(O)cc3)coc2c1 [Compound 4f, N-(3-(3-aminopropylamino)propyl)-2-(5-hydroxy-3-(4-hydroxyphenyl)-4-oxo-4H-chromen-7-yloxy)acetamide hydrochloride]	9.52 ± 1.48%	10.2 ± 0.44%	11.74%	–	–	–
Cl.O=C(COc1cc(O)c2c(=O)c(-c3ccc(O)cc3)coc2c1)NCCCCN1CCNCC1 [Compound 4e, 2-(5-hydroxy-3-(4-hydroxyphenyl)-4-oxo-4H-chromen-7-yloxy)-N-(4-(piperazin-1-yl)butyl)acetamide hydrochloride]	11.7 ± 0.82%	19.3 ± 1.87%	8.51%	–	–	–
Cl.NCCCCNC(=O)COc1cc(O)c2c(=O)c(-c3ccc(O)cc3)coc2c1 [Compound 4d, N-(4-aminobutyl)-2-(5-hydroxy-3-(4-hydroxyphenyl)-4-oxo-4H-chromen-7-yloxy)acetamide hydrochloride]	9.02 ± 0.23%	34.5 ± 2.76%	1.17%	–	–	–
Cl.NCCCCNCCCCNC(=O)COc1cc(O)c2c(=O)c(-c3ccc(O)cc3)coc2c1 [Compound 4h, N-(4-(4-aminobutylamino)butyl)-2-(5-hydroxy-3-(4-hydroxyphenyl)-4-oxo-4H-chromen-7-yloxy)acetamide hydrochloride]	39.2%	51 ± 0.55%	16.30%	> 50 µM	46.6 ± 3.87 µM	Inhibition ratios for BChE (BChE; 50 μmol/L compound, mean±SEM of two experiments, BChE from equine serum): 39.20±5.64%; Effect on HepG-2 cell viability (in words) (HepG-2 cells): no obvious effect on cell viability
Nc1c2c(nc3ccccc13)CCCC2 [Tacrine, reference compound]	–	–	57.35%	–	–	–
CCCCNC(=O)COc1cc(O)c2c(=O)c(-c3ccc(O)cc3)coc2c1 [Compound 4a, N-butyl-2-(5-hydroxy-3-(4-hydroxyphenyl)-4-oxo-4H-chromen-7-yloxy)acetamide]	1.19 ± 0.59%	7.88 ± 3.58%	6.40%	–	–	–
O=c1c(-c2ccc(O)cc2)coc2cc(O)cc(O)c12 [Genistein, reference compound]	–	–	–	> 100 µM	> 100 µM	inhibition at 100 µM (AChE [1]; read-out: Inhibition of AChE activity): < 50%
CN(C)CCNC(=O)COc1cc(O)c2c(=O)c(-c3ccc(O)cc3)coc2c1.Cl [Compound 4b, N-(2-(dimethylamino)ethyl)-2-(5-hydroxy-3-(4-hydroxyphenyl)-4-oxo-4H-chromen-7-yloxy)acetamide hydrochloride]	26.1 ± 2.52%	90.4 ± 1.23%	1.53%	> 50 µM	2.75 ± 0.28 µM	Metal-chelating ability (overall) [2]: potent metal-chelating ability; Chelation of Cu^2+ (UV-Vis spectrum change) ([2]; 20 μmol/L compound, 20 μmol/L Cu^2+, in water): poor chelating ability; Inhibition type of AChE (AChE [3]): mixed-type inhibition; Effect on HepG-2 cell viability (in words) (HepG-2 cells): no obvious effect on cell viability
Cl.NCCCNCCCCNC(=O)COc1cc(O)c2c(=O)c(-c3ccc(O)cc3)coc2c1 [Compound 4g, N-(4-(3-aminopropylamino)butyl)-2-(5-hydroxy-3-(4-hydroxyphenyl)-4-oxo-4H-chromen-7-yloxy)acetamide hydrochloride]	17.9 ± 2.83%	16.5 ± 1.36%	16.72%	–	–	–
